{"source": "ChEMBL document CHEMBL5724801", "about": "“EUbOPEN Chemogenomics Library - Multiplex” (2024)", "key": {"HEK-293T": {"tested_on": "HEK-293T", "experiment": "Multiplex assay against HEK293T", "type": "toxicity, cell-based", "conditions": "human", "procedure,_shortened": "(§1)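 With compound added, live cells were imaged on a CQ1 microscope at 37°C and 5% CO2; staining with Hoechst33342, BioTracker Green Microtubule Cytoskeleton Dye, MitoTracker Red and Annexin V Alexa Fluor 680 had been done at seeding. The CellPathfinder machine-learning gating scheme split cells into Hoechst high-intensity objects or normal cells, normal cells into healthy, pyknosed or fragmented nuclei, and pyknosed cells into mitotic or apoptotic. The tubulin, mitochondrial-mass and membrane-permeability phenotypes are per cents of healthy-nucleus cells.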"}, "Fibroblast": {"tested_on": "Fibroblast", "experiment": "Multiplex assay against human fibroblast", "type": "toxicity, cell-based", "procedure,_shortened": "as §1"}, "[1]": {"conditions": "24 h, 1 µM, compound concentration 1 uM"}, "[2]": {"conditions": "24 h, 10 µM, compound concentration 10 uM"}, "[3]": {"conditions": "48 h, 1 µM, compound concentration 1 uM"}, "[4]": {"conditions": "48 h, 10 µM, compound concentration 10 uM"}, "[5]": {"conditions": "12 h, 1 µM, compound concentration 1 uM"}, "[6]": {"conditions": "12 h, 10 µM, compound concentration 10 uM"}}, "note": "Several values for one entry are separate records, joined by “and”; a condition that tells them apart may be missing. Equal values may be shown once."}
{"smiles": "CN(C)C/C=C/C(=O)Nc1ccc(C(=O)N2CCCC(Nc3ncc(Cl)c(-c4c[nH]c5ccccc45)n3)C2)cc1", "note": "(centres undefined)", "values": [{"measurement": "Total Cell Count", "setting": "HEK-293T; [1]", "result": "222 and 207"}, {"measurement": "Population Apoptotic (%)", "setting": "HEK-293T; [2]", "result": "74% and 88%"}, {"measurement": "Population Fragmented Nuclei (%)", "setting": "HEK-293T; [2]", "result": "19% and 10%"}, {"measurement": "Population Healthy Nuclei (%)", "setting": "HEK-293T; [2]", "result": "55% and 68%"}, {"measurement": "Population Hoechst High Intensity Objects (%)", "setting": "HEK-293T; [2]", "result": "49% and 34%"}, {"measurement": "Population Membrane Permeable-Phenotype (%)", "setting": "HEK-293T; [2]", "result": 0, "unit": "%"}, {"measurement": "Population Mitochondria Different-Phenotype (%)", "setting": "HEK-293T; [2]", "result": "96% and 98%"}, {"measurement": "Population Mitotic Cells (%)", "setting": "HEK-293T; [2]", "result": "25% and 11%"}, {"measurement": "Population Normal (%)", "setting": "HEK-293T; [2]", "result": "50% and 65%"}, {"measurement": "Population Pyknosed Nuclei (%)", "setting": "HEK-293T; [2]", "result": "24% and 20%"}, {"measurement": "Population Tubulin-Different-Phenotype (%)", "setting": "HEK-293T; [2]", "result": "52% and 77%"}, {"measurement": "Total Cell Count", "setting": "HEK-293T; [2]", "result": "314 and 197"}, {"measurement": "Population Apoptotic (%)", "setting": "HEK-293T; [3]", "result": "67% and 81%"}, {"measurement": "Population Fragmented Nuclei (%)", "setting": "HEK-293T; [3]", "result": "16% and 6%"}, {"measurement": "Population Healthy Nuclei (%)", "setting": "HEK-293T; [3]", "result": "59% and 65%"}, {"measurement": "Population Hoechst High Intensity Objects (%)", "setting": "HEK-293T; [3]", "result": "30% and 26%"}, {"measurement": "Population Membrane Permeable-Phenotype (%)", "setting": "HEK-293T; [3]", "result": 0, "unit": "%"}, {"measurement": "Population Mitochondria Different-Phenotype (%)", "setting": "HEK-293T; [3]", "result": "79% and 95%"}, {"measurement": "Population Mitotic Cells (%)", "setting": "HEK-293T; [3]", "result": "32% and 18%"}, {"measurement": "Population Normal (%)", "setting": "HEK-293T; [3]", "result": "69% and 73%"}, {"measurement": "Population Pyknosed Nuclei (%)", "setting": "HEK-293T; [3]", "result": "23% and 27%"}, {"measurement": "Population Tubulin-Different-Phenotype (%)", "setting": "HEK-293T; [3]", "result": "71% and 74%"}, {"measurement": "Total Cell Count", "setting": "HEK-293T; [3]", "result": "239 and 184"}, {"measurement": "Population Apoptotic (%)", "setting": "HEK-293T; [4]", "result": "55% and 80%"}, {"measurement": "Population Fragmented Nuclei (%)", "setting": "HEK-293T; [4]", "result": "62% and 47%"}, {"measurement": "Population Healthy Nuclei (%)", "setting": "HEK-293T; [4]", "result": "14% and 30%"}, {"measurement": "Population Hoechst High Intensity Objects (%)", "setting": "HEK-293T; [4]", "result": "67% and 58%"}, {"measurement": "Population Membrane Permeable-Phenotype (%)", "setting": "HEK-293T; [4]", "result": 0, "unit": "%"}, {"measurement": "Population Mitochondria Different-Phenotype (%)", "setting": "HEK-293T; [4]", "result": "100% and 94%"}, {"measurement": "Population Mitotic Cells (%)", "setting": "HEK-293T; [4]", "result": "44% and 20%"}, {"measurement": "Population Normal (%)", "setting": "HEK-293T; [4]", "result": "32% and 41%"}, {"measurement": "Population Pyknosed Nuclei (%)", "setting": "HEK-293T; [4]", "result": "23% and 21%"}, {"measurement": "Population Tubulin-Different-Phenotype (%)", "setting": "HEK-293T; [4]", "result": "23% and 57%"}, {"measurement": "Total Cell Count", "setting": "HEK-293T; [4]", "result": "361 and 277"}, {"measurement": "Population Apoptotic (%)", "setting": "Fibroblast; [5]", "result": "48% and 46%"}, {"measurement": "Population Fragmented Nuclei (%)", "setting": "Fibroblast; [5]", "result": "15% and 21%"}, {"measurement": "Population Healthy Nuclei (%)", "setting": "Fibroblast; [5]", "result": "64% and 53%"}, {"measurement": "Population Hoechst High Intensity Objects (%)", "setting": "Fibroblast; [5]", "result": "2% and 6%"}, {"measurement": "Population Membrane Permeable-Phenotype (%)", "setting": "Fibroblast; [5]", "result": "2% and 3%"}, {"measurement": "Population Mitochondria Different-Phenotype (%)", "setting": "Fibroblast; [5]", "result": "11% and 13%"}, {"measurement": "Population Mitotic Cells (%)", "setting": "Fibroblast; [5]", "result": "51% and 53%"}, {"measurement": "Population Normal (%)", "setting": "Fibroblast; [5]", "result": "97% and 93%"}, {"measurement": "Population Pyknosed Nuclei (%)", "setting": "Fibroblast; [5]", "result": "19% and 25%"}, {"measurement": "Population Tubulin-Different-Phenotype (%)", "setting": "Fibroblast; [5]", "result": 40, "unit": "%"}, {"measurement": "Total Cell Count", "setting": "Fibroblast; [5]", "result": "152 and 182"}, {"measurement": "Population Apoptotic (%)", "setting": "Fibroblast; [6]", "result": "59% and 48%"}, {"measurement": "Population Fragmented Nuclei (%)", "setting": "Fibroblast; [6]", "result": "18% and 23%"}, {"measurement": "Population Healthy Nuclei (%)", "setting": "Fibroblast; [6]", "result": "53% and 41%"}, {"measurement": "Population Hoechst High Intensity Objects (%)", "setting": "Fibroblast; [6]", "result": "4% and 8%"}, {"measurement": "Population Mitochondria Different-Phenotype (%)", "setting": "Fibroblast; [6]", "result": "37% and 19%"}, {"measurement": "Population Mitotic Cells (%)", "setting": "Fibroblast; [6]", "result": "40% and 51%"}, {"measurement": "Population Normal (%)", "setting": "Fibroblast; [6]", "result": "95% and 91%"}, {"measurement": "Population Pyknosed Nuclei (%)", "setting": "Fibroblast; [6]", "result": "27% and 35%"}, {"measurement": "Population Tubulin-Different-Phenotype (%)", "setting": "Fibroblast; [6]", "result": "77% and 58%"}, {"measurement": "Total Cell Count", "setting": "Fibroblast; [6]", "result": "140 and 147"}, {"measurement": "Population Apoptotic (%)", "setting": "Fibroblast; [1]", "result": "68% and 37%"}, {"measurement": "Population Fragmented Nuclei (%)", "setting": "Fibroblast; [1]", "result": "25% and 26%"}, {"measurement": "Population Healthy Nuclei (%)", "setting": "Fibroblast; [1]", "result": "48% and 49%"}, {"measurement": "Population Hoechst High Intensity Objects (%)", "setting": "Fibroblast; [1]", "result": 7, "unit": "%"}, {"measurement": "Population Membrane Permeable-Phenotype (%)", "setting": "Fibroblast; [1]", "result": "2% and 10%"}, {"measurement": "Population Mitochondria Different-Phenotype (%)", "setting": "Fibroblast; [1]", "result": "7% and 10%"}, {"measurement": "Population Mitotic Cells (%)", "setting": "Fibroblast; [1]", "result": "31% and 62%"}, {"measurement": "Population Normal (%)", "setting": "Fibroblast; [1]", "result": 92, "unit": "%"}, {"measurement": "Population Pyknosed Nuclei (%)", "setting": "Fibroblast; [1]", "result": "26% and 23%"}, {"measurement": "Population Tubulin-Different-Phenotype (%)", "setting": "Fibroblast; [1]", "result": "40% and 54%"}, {"measurement": "Total Cell Count", "setting": "Fibroblast; [1]", "result": "155 and 181"}, {"measurement": "Population Apoptotic (%)", "setting": "Fibroblast; [2]", "result": "65% and 47%"}, {"measurement": "Population Fragmented Nuclei (%)", "setting": "Fibroblast; [2]", "result": "13% and 30%"}, {"measurement": "Population Healthy Nuclei (%)", "setting": "Fibroblast; [2]", "result": "49% and 42%"}, {"measurement": "Population Hoechst High Intensity Objects (%)", "setting": "Fibroblast; [2]", "result": "2% and 6%"}, {"measurement": "Population Membrane Permeable-Phenotype (%)", "setting": "Fibroblast; [2]", "result": "0% and 5%"}, {"measurement": "Population Mitochondria Different-Phenotype (%)", "setting": "Fibroblast; [2]", "result": "52% and 35%"}, {"measurement": "Population Mitotic Cells (%)", "setting": "Fibroblast; [2]", "result": "34% and 52%"}, {"measurement": "Population Normal (%)", "setting": "Fibroblast; [2]", "result": "97% and 93%"}, {"measurement": "Population Pyknosed Nuclei (%)", "setting": "Fibroblast; [2]", "result": "37% and 27%"}, {"measurement": "Population Tubulin-Different-Phenotype (%)", "setting": "Fibroblast; [2]", "result": "84% and 72%"}, {"measurement": "Total Cell Count", "setting": "Fibroblast; [2]", "result": "119 and 149"}, {"measurement": "Population Apoptotic (%)", "setting": "Fibroblast; [3]", "result": "63% and 60%"}, {"measurement": "Population Fragmented Nuclei (%)", "setting": "Fibroblast; [3]", "result": "33% and 35%"}, {"measurement": "Population Healthy Nuclei (%)", "setting": "Fibroblast; [3]", "result": "36% and 40%"}, {"measurement": "Population Hoechst High Intensity Objects (%)", "setting": "Fibroblast; [3]", "result": "10% and 8%"}, {"measurement": "Population Membrane Permeable-Phenotype (%)", "setting": "Fibroblast; [3]", "result": "2% and 8%"}, {"measurement": "Population Mitochondria Different-Phenotype (%)", "setting": "Fibroblast; [3]", "result": "20% and 25%"}, {"measurement": "Population Mitotic Cells (%)", "setting": "Fibroblast; [3]", "result": "36% and 40%"}, {"measurement": "Population Normal (%)", "setting": "Fibroblast; [3]", "result": "90% and 91%"}, {"measurement": "Population Pyknosed Nuclei (%)", "setting": "Fibroblast; [3]", "result": "30% and 24%"}, {"measurement": "Population Tubulin-Different-Phenotype (%)", "setting": "Fibroblast; [3]", "result": "48% and 68%"}, {"measurement": "Total Cell Count", "setting": "Fibroblast; [3]", "result": "150 and 158"}, {"measurement": "Population Apoptotic (%)", "setting": "Fibroblast; [4]", "result": "77% and 68%"}, {"measurement": "Population Fragmented Nuclei (%)", "setting": "Fibroblast; [4]", "result": "28% and 27%"}, {"measurement": "Population Healthy Nuclei (%)", "setting": "Fibroblast; [4]", "result": "20% and 41%"}, {"measurement": "Population Hoechst High Intensity Objects (%)", "setting": "Fibroblast; [4]", "result": "14% and 13%"}, {"measurement": "Population Membrane Permeable-Phenotype (%)", "setting": "Fibroblast; [4]", "result": "0% and 17%"}, {"measurement": "Population Mitochondria Different-Phenotype (%)", "setting": "Fibroblast; [4]", "result": "55% and 29%"}, {"measurement": "Population Mitotic Cells (%)", "setting": "Fibroblast; [4]", "result": "22% and 31%"}, {"measurement": "Population Normal (%)", "setting": "Fibroblast; [4]", "result": "85% and 86%"}, {"measurement": "Population Pyknosed Nuclei (%)", "setting": "Fibroblast; [4]", "result": "51% and 30%"}, {"measurement": "Population Tubulin-Different-Phenotype (%)", "setting": "Fibroblast; [4]", "result": "66% and 80%"}, {"measurement": "Total Cell Count", "setting": "Fibroblast; [4]", "result": "103 and 130"}]}
